Source: ChEMBL document CHEMBL2417469, “Synthesis of novel analogs of 2-pyrazoline obtained from [(7-chloroquinolin-4-yl)amino]chalcones and hydrazine as potential antitumor and antimalarial agents” (Eur J Med Chem, 2013)

Assays:
Type in all cases: functional
OVCAR-3 = assay: Cytotoxicity against human OVCAR3 cells after 48 hrs by SRB assay; settings: OVCAR-3, 48 h
Procedure, shortened: (§1)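 NCI 60-cell-line screen. Cells preincubated 24 h at 37 °C, 5% CO2; time-zero plates TCA-fixed. Compounds dissolved in DMSO and tested at five concentrations (100, 10, 1.0, 0.1, 0.01 µM) for 48 h continuous exposure. Adherent cells fixed with cold TCA (10% final), then SRB stained; absorbance at 515 nm. GI50, TGI and LC50 calculated from growth relative to time-zero and untreated controls.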

HOP-62 = assay: Cytotoxicity against human HOP62 cells after 48 hrs by SRB assay; settings: HOP-62, 48 h; procedure, shortened: as §1
SF-268 = assay: Cytotoxicity against human SF268 cells after 48 hrs by SRB assay; settings: SF-268, 48 h; procedure, shortened: as §1
Plasmodium falciparum = assay: Antimalarial activity against Plasmodium falciparum NF54 infected in human serum at 20 ug/ml after 48 hrs by fluorometric method
Procedure, shortened: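 Asynchronous P. falciparum NF54 at 1.5–2% parasitemia, 5% hematocrit in RPMI with 10% human serum, exposed 48 h at 37 °C under 90% N2/5% CO2/5% O2 at the stated concentration; parasite DNA stained with ethidium bromide after proteinase K lysis; viability % = (Flu treated − medium)/(Flu untreated − medium) ×100; triplicate.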

ACHN = assay: Cytotoxicity against human ACHN cells after 48 hrs by SRB assay; settings: for CC50: read-out: LC50 (the source's name); procedure, shortened: as §1
HOP-92 = assay: Cytotoxicity against human HOP92 cells after 48 hrs by SRB assay; settings: HOP-92, 48 h; procedure, shortened: as §1
MCF7 = assay: Cytotoxicity against human MCF7 cells after 48 hrs by SRB assay; settings: MCF7, 48 h; for CC50: read-out: LC50 (the source's name); procedure, shortened: as §1
NCI-H460 = assay: Cytotoxicity against human NCI-H460 cells after 48 hrs by SRB assay; settings: NCI-H460, 48 h; procedure, shortened: as §1
SN12C = assay: Cytotoxicity against human SN12C cells after 48 hrs by SRB assay; procedure, shortened: as §1
HCC 2998 = assay: Cytotoxicity against human HCC2998 cells after 48 hrs by SRB assay; settings: HCC 2998, 48 h; procedure, shortened: as §1
MDA-MB-435 = assay: Cytotoxicity against human MDA-MB-435 cells after 48 hrs by SRB assay; settings: MDA-MB-435, 48 h; procedure, shortened: as §1
[1] = Cytotoxicity against human EKVX cells after 48 hrs by SRB assay; procedure, shortened: as §1
SNB-19 = assay: Cytotoxicity against human SNB19 cells after 48 hrs by SRB assay; settings: SNB-19, 48 h
Procedure, shortened: (§2)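 NCI 60-cell screen. Cells grew 24 h (37 °C, 5% CO2) before compound was added. Compounds were in DMSO and diluted in medium with gentamicin, then tested at five levels (100, 10, 1.0, 0.1, 0.01 µM) with 48 h continuous exposure. Adherent cells were fixed with TCA (10% final) and stained with 0.4% SRB, absorbance read at 515 nm. A time-zero plate was included. LC50 is the concentration giving 50% loss of protein relative to time zero.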

SK-MEL-28 = assay: Cytotoxicity against human SK-MEL-28 cells after 48 hrs by SRB assay; settings: SK-MEL-28, 48 h; for CC50: read-out: LC50 (the source's name); procedure, shortened: as §1
RPMI-8226 = assay: Cytotoxicity against human RPMI8226 cells after 48 hrs by SRB assay; settings: RPMI-8226, 48 h; procedure, shortened: as §1
K562 = assay: Cytotoxicity against human K562 cells after 48 hrs by SRB assay; settings: K562, 48 h; procedure, shortened: as §1
SK-MEL-2 = assay: Cytotoxicity against human SK-MEL-2 cells after 48 hrs by SRB assay; settings: SK-MEL-2, 48 h; procedure, shortened: as §1
HCT-116 = assay: Cytotoxicity against human HCT116 cells after 48 hrs by SRB assay; settings: HCT-116, 48 h; procedure, shortened: as §1
T47D = assay: Cytotoxicity against human T47D cells after 48 hrs by SRB assay; procedure, shortened: as §2
NCI-H226 = assay: Cytotoxicity against human NCI-H226 cells after 48 hrs by SRB assay; settings: NCI-H226, 48 h; procedure, shortened: as §1
OVCAR-8 = assay: Cytotoxicity against human OVCAR8 cells after 48 hrs by SRB assay; settings: OVCAR-8, 48 h; procedure, shortened: as §1
OVCAR-5 = assay: Cytotoxicity against human OVCAR5 cells after 48 hrs by SRB assay; settings: OVCAR-5, 48 h; procedure, shortened: as §1
SK-MEL-5 = assay: Cytotoxicity against human SK-MEL-5 cells after 48 hrs by SRB assay; settings: SK-MEL-5, 48 h; procedure, shortened: as §1

Compound: COc1ccc(C2CC(c3cccc(Nc4ccnc5cc(Cl)ccc45)c3)=NN2C=O)cc1 (stereo unspecified)
- GI50 (OVCAR-3): 0.47 µM
- LC50 (OVCAR-3): 77.4 µM
- GI50 (HOP-62): 0.66 µM
- LC50 (50% lethal concentration) (HOP-62): > 100 µM
- GI50 (SF-268): 2.56 µM
- LC50 (SF-268): > 100 µM
- inhibition at 20 µg/mL (Plasmodium falciparum): 4.1%
- GI50 (ACHN): 0.87 µM
- CC50 (ACHN): > 100 µM
- GI50 (HOP-92): > 100 µM
- LC50 (concentration killing 50% of cells) (HOP-92): > 100 µM
- GI50 (MCF7): 0.37 µM
- CC50 (MCF7): > 100 µM
- GI50 (NCI-H460): 0.4 µM
- LC50 (NCI-H460): > 100 µM
- GI50 (SN12C): 0.78 µM
- LC50 (50% net cell kill relative to time zero) (SN12C): > 100 µM
- GI50 (HCC 2998): 1.32 µM
- LC50 (HCC 2998): > 100 µM
- GI50 (MDA-MB-435): 0.14 µM
- LC50 (MDA-MB-435): > 100 µM
- GI50 [1]: 0.64 µM
- LC50 [1]: > 100 µM
- GI50 (SNB-19): 0.87 µM
- LC50 (SNB-19): > 100 µM
- GI50 (SK-MEL-28): 0.96 µM
- CC50 (SK-MEL-28): > 100 µM
- GI50 (RPMI-8226): 16.7 µM
- LC50 (concentration killing 50% of cells) (RPMI-8226): > 100 µM
- GI50 (K562): 0.29 µM
- LC50 (concentration killing 50% of cells) (K562): > 100 µM
- GI50 (SK-MEL-2): 0.49 µM
- LC50 (SK-MEL-2): > 100 µM
- GI50 (HCT-116): 0.38 µM
- LC50 (HCT-116): 38.1 µM
- GI50 (T47D): 0.53 µM
- LC50 (concentration giving 50% cell kill relative to time zero) (T47D): > 100 µM
- GI50 (NCI-H226): 41.6 µM
- LC50 (50% lethal concentration) (NCI-H226): > 100 µM
- GI50 (OVCAR-8): 0.95 µM
- LC50 (50% net cell kill) (OVCAR-8): > 100 µM
- GI50 (OVCAR-5): 3.51 µM
- LC50 (OVCAR-5): > 100 µM
- GI50 (SK-MEL-5): 0.41 µM
- LC50 (concentration killing 50% of cells present at time zero) (SK-MEL-5): > 100 µM

Compound: COc1cc(C2CC(c3ccc(Nc4ccnc5cc(Cl)ccc45)cc3)=NN2C=O)cc(OC)c1OC (stereo unspecified)
- GI50 (OVCAR-3): 1.91 µM
- LC50 (OVCAR-3): 6.03 µM
- GI50 (HOP-62): 4.13 µM
- LC50 (50% lethal concentration) (HOP-62): 96.1 µM
- GI50 (SF-268): 28 µM
- LC50 (SF-268): > 100 µM
- inhibition at 20 µg/mL (Plasmodium falciparum): 5.8%
- GI50 (ACHN): 3.24 µM
- CC50 (ACHN): 47 µM
- GI50 (HOP-92): 1.83 µM
- LC50 (concentration killing 50% of cells) (HOP-92): > 100 µM
- GI50 (MCF7): 3.23 µM
- CC50 (MCF7): > 100 µM
- GI50 (NCI-H460): 4.42 µM
- LC50 (NCI-H460): > 100 µM
- GI50 (SN12C): 4.37 µM
- LC50 (50% net cell kill relative to time zero) (SN12C): > 100 µM
- GI50 (HCC 2998): 5.52 µM
- LC50 (HCC 2998): > 100 µM
- GI50 (MDA-MB-435): 2.1 µM
- LC50 (MDA-MB-435): > 100 µM
- GI50 [1]: 11.7 µM
- LC50 [1]: > 100 µM
- GI50 (SNB-19): 18.2 µM
- LC50 (SNB-19): > 100 µM
- GI50 (SK-MEL-28): 2.22 µM
- CC50 (SK-MEL-28): 14 µM
- GI50 (RPMI-8226): 2.56 µM
- LC50 (concentration killing 50% of cells) (RPMI-8226): > 100 µM
- GI50 (HCT-116): 3.21 µM
- LC50 (HCT-116): > 100 µM
- GI50 (T47D): 2.33 µM
- LC50 (concentration giving 50% cell kill relative to time zero) (T47D): > 100 µM
- GI50 (NCI-H226): 34.5 µM
- LC50 (50% lethal concentration) (NCI-H226): > 100 µM
- GI50 (OVCAR-8): 9.98 µM
- LC50 (50% net cell kill) (OVCAR-8): > 100 µM
- GI50 (OVCAR-5): 69.2 µM
- LC50 (OVCAR-5): > 100 µM
- GI50 (SK-MEL-5): 1.98 µM
- LC50 (concentration killing 50% of cells present at time zero) (SK-MEL-5): 35.5 µM

Compound: O=CN1N=C(c2cccc(Nc3ccnc4cc(Cl)ccc34)c2)CC1c1ccc(Cl)cc1 (stereo unspecified)
- GI50 (OVCAR-3): 1.2 µM
- LC50 (OVCAR-3): > 100 µM
- GI50 (HOP-62): 1.91 µM
- LC50 (50% lethal concentration) (HOP-62): > 100 µM
- GI50 (SF-268): 4.37 µM
- LC50 (SF-268): > 100 µM
- inhibition at 20 µg/mL (Plasmodium falciparum): 7%
- GI50 (ACHN): 5.18 µM
- CC50 (ACHN): > 100 µM
- GI50 (HOP-92): 0.65 µM
- LC50 (concentration killing 50% of cells) (HOP-92): > 100 µM
- GI50 (MCF7): 0.81 µM
- CC50 (MCF7): > 100 µM
- GI50 (NCI-H460): 0.79 µM
- LC50 (NCI-H460): > 100 µM
- GI50 (SN12C): 3.86 µM
- LC50 (50% net cell kill relative to time zero) (SN12C): > 100 µM
- GI50 (HCC 2998): 3.36 µM
- LC50 (HCC 2998): > 100 µM
- GI50 (MDA-MB-435): 0.29 µM
- LC50 (MDA-MB-435): > 100 µM
- GI50 [1]: > 100 µM
- LC50 [1]: > 100 µM
- GI50 (SNB-19): 3.48 µM
- LC50 (SNB-19): > 100 µM
- GI50 (SK-MEL-28): 5.63 µM
- CC50 (SK-MEL-28): > 100 µM
- GI50 (RPMI-8226): 2.45 µM
- LC50 (concentration killing 50% of cells) (RPMI-8226): > 100 µM
- GI50 (K562): 0.41 µM
- LC50 (concentration killing 50% of cells) (K562): > 100 µM
- GI50 (SK-MEL-2): 2.05 µM
- LC50 (SK-MEL-2): > 100 µM
- GI50 (HCT-116): 0.6 µM
- LC50 (HCT-116): > 100 µM
- GI50 (T47D): 2.63 µM
- LC50 (concentration giving 50% cell kill relative to time zero) (T47D): > 100 µM
- GI50 (NCI-H226): > 100 µM
- LC50 (50% lethal concentration) (NCI-H226): > 100 µM
- GI50 (OVCAR-8): 3.8 µM
- LC50 (50% net cell kill) (OVCAR-8): > 100 µM
- GI50 (OVCAR-5): > 100 µM
- LC50 (OVCAR-5): > 100 µM
- GI50 (SK-MEL-5): 1.86 µM
- LC50 (concentration killing 50% of cells present at time zero) (SK-MEL-5): > 100 µM
